Measured values reported in ChEMBL document CHEMBL1122744, “2-Chloroethyl (methylsulfonyl)methanesulfonate and related (methylsulfonyl)methanesulfonates. Antineoplastic activity in vivo” (J Med Chem, 1984).

Columns and labels:
Mus musculus [1] = test: Median survival time of the untreated control groups, in which there are no 30-day survivors at dose 50 mg/kg in exp8; format: functional
Mus musculus [2] = test: Median survival time of the untreated control groups, in which there are no 30-day survivors at dose 33 mg/kg in exp4; format: functional
Mus musculus [3] = test: Median survival time of the untreated control groups, in which there are no 30-day survivors at dose 75 mg/kg in exp2; format: functional
[4] = Ratio of median survival times for non-survivors at dose 22 mg/kg in exp5; format: functional
Mus musculus [5] = test: Mortality by day 5 expressed as number of mice died to the total treated at dose 150 mg/kg in exp2; 5/5; format: ADME, organism-based; set-up: dose 150 mg/kg; conditions: in vivo
Mus musculus [6] = test: Median survival time of the untreated control groups, in which there are no 30-day survivors at dose 200 mg/kg in exp8; format: functional
[7] = Ratio of number of 30-day survivors to the total treated mice at dose 50 mg/kg in exp4; 6/6; format: functional
[8] = Ratio of median survival times for non-survivors at dose 100 mg/kg in exp1; format: functional; set-up: unit: %
Procedure, shortened: (§1)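 Mice were inoculated ip with 10^6 P388 leukemia cells on day 0. Groups of six (occasionally five) were dosed ip qd on days 1–5 with fresh suspensions; 30 mice served as untreated controls. Deaths were recorded daily up to day 60. T/C% compares the median survival of treated non-survivors (<60 days) with the control median. Medians used grouped data when there were no 30-day survivors, otherwise ungrouped data. t = toxic.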

[9] = Ratio of number of 60-day survivors to the total treated mice at dose 50 mg/kg in exp1; 2/6; format: functional
Mus musculus [10] = test: Change in weight by day 5, obtained by subtracting treated groups of animals minus control groups of animals at dose 50 mg/kg in exp7; format: functional
Procedure, shortened: (§2)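 Mice were inoculated ip with 10^6 P388 leukemia cells on day 0 and weighed 19–22 g that day. Compound was given ip once daily on days 1–5, within about 5 min of preparing the solution or suspension, to groups of six (occasionally five). Thirty inoculated untreated mice served as controls. The value is the average weight change of treated mice minus that of controls on day 5.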

Mus musculus [11] = test: Change in weight by day 5, obtained by subtracting treated groups of animals minus control groups of animals at dose 100 mg/kg in exp8; format: functional; procedure, shortened: as §2
Mus musculus [12] = test: Median survival time of the treated control groups, in which there are no 30-day survivors at dose 33 mg/kg in exp3; format: functional
Mus musculus [13] = test: Change in weight by day 5, obtained by subtracting treated groups of animals minus control groups of animals at dose 22 mg/kg in exp4.
Mus musculus [14] = test: Mortality by day 5 expressed as number of mice died to the total treated at dose 50 mg/kg in exp4; 0/6; format: ADME, organism-based; set-up: dose 50 mg/kg; conditions: in vivo
Mus musculus [15] = test: Mortality by day 5 expressed as number of mice died to the total treated at dose 75 mg/kg in exp2; 0/5; format: ADME, organism-based; set-up: dose 75 mg/kg; conditions: in vivo
Mus musculus [16] = test: Median survival time of the untreated control groups, in which there are no 30-day survivors at dose 100 mg/kg in exp8; format: functional
Mus musculus [17] = test: Mortality by day 5 expressed as number of mice died to the total treated at dose 100 mg/kg in exp1; 1/6; format: ADME, organism-based; set-up: dose 100 mg/kg; conditions: in vivo
Mus musculus [18] = test: Mortality by day 5 expressed as number of mice died to the total treated at dose 15 mg/kg in exp4; 0/6; format: ADME, organism-based; set-up: dose 15 mg/kg; conditions: in vivo
Mus musculus [19] = test: Mortality by day 5 expressed as number of mice died to the total treated at dose 22 mg/kg in exp3; 0/5; format: ADME, organism-based; set-up: dose 22 mg/kg; conditions: in vivo
Mus musculus [20] = test: Median survival time of the untreated control groups, in which there are no 30-day survivors at dose 50 mg/kg in exp6; format: functional
Mus musculus [21] = test: Mortality by day 5 expressed as number of mice died to the total treated at dose 33 mg/kg in exp3; 0/5; format: ADME, organism-based; set-up: dose 33 mg/kg; conditions: in vivo
Mus musculus [22] = test: Median survival time of the treated control groups, in which there are no 30-day survivors at dose 50 mg/kg in exp6; format: functional
Mus musculus [23] = test: Mortality by day 5 expressed as number of mice died to the total treated at dose 22 mg/kg in exp6; 0/6; format: ADME, organism-based; set-up: dose 22 mg/kg; conditions: in vivo
Mus musculus [24] = test: Median survival time of the treated control groups, in which there are no 30-day survivors at dose 50 mg/kg in exp8; format: functional
Mus musculus [25] = test: Median survival time of the untreated control groups, in which there are no 30-day survivors at dose 33 mg/kg in exp7; format: functional
Mus musculus [26] = test: Change in weight by day 5, obtained by subtracting treated groups of animals minus control groups of animals at dose 100 mg/kg in exp2.; format: functional; procedure, shortened: as §2
[27] = Ratio of median survival times for non-survivors at dose 50 mg/kg in exp1; format: functional; set-up: unit: %; procedure, shortened: as §1
Mus musculus [28] = test: Change in weight by day 5, obtained by subtracting treated groups of animals minus control groups of animals at dose 33 mg/kg in exp4.; format: functional; procedure, shortened: as §2
Mus musculus [29] = test: Median survival time of the untreated control groups, in which there are no 30-day survivors at dose 22 mg/kg in exp7; format: functional
Mus musculus [30] = test: Median survival time of the treated control groups, in which there are no 30-day survivors at dose 33 mg/kg in exp5; format: functional
Mus musculus [31] = test: Mortality by day 5 expressed as number of mice died to the total treated at dose 22 mg/kg in exp7; 0/6; format: ADME, organism-based; set-up: dose 22 mg/kg; conditions: in vivo
Mus musculus [32] = test: Median survival time of the treated control groups, in which there are no 30-day survivors at dose 50 mg/kg in exp2; format: functional
Mus musculus [33] = test: Change in weight by day 5, obtained by subtracting treated groups of animals minus control groups of animals at dose 50 mg/kg in exp6; format: functional; procedure, shortened: as §2
Mus musculus [34] = test: Median survival time of the untreated control groups, in which there are no 30-day survivors at dose 50 mg/kg in exp1; format: functional
Mus musculus [35] = test: Median survival time of the untreated control groups, in which there are no 30-day survivors at dose 33 mg/kg in exp5; format: functional
[36] = Ratio of number of 30-day survivors to the total treated mice at dose 50 mg/kg in exp6; 3/6; format: functional
Mus musculus [37] = test: Mortality by day 5 expressed as number of mice died to the total treated at dose 50 mg/kg in exp5; 0/6; format: ADME, organism-based; set-up: dose 50 mg/kg; conditions: in vivo
Mus musculus [38] = test: Median survival time of the untreated control groups, in which there are no 30-day survivors at dose 100 mg/kg in exp2; format: functional
Mus musculus [39] = test: Mortality by day 5 expressed as number of mice died to the total treated at dose 33 mg/kg in exp6; 0/6; format: ADME, organism-based; set-up: dose 33 mg/kg; conditions: in vivo
[40] = Ratio of number of 60-day survivors to the total treated mice at dose 33 mg/kg in exp4; 0/6; format: functional

Work on CS(=O)(=O)CS(=O)(=O)OCCCl yielded a Median survival time (Mus musculus [1]) of 11, a Median survival time (Mus musculus [2]) of 10.5 and a Median survival time (Mus musculus [3]) of 11.2. The Ratio [4] was 161, the Mortality (Mus musculus [5]) was 5 and the Median survival time (Mus musculus [6]) was 11. The Ratio [7] was 6, the Ratio [8] was 151 and the Ratio [9] was 2. For the same compound, the Change in weight (Mus musculus [10]) was -3, the Change in weight (Mus musculus [11]) was -6 and the Median survival time (Mus musculus [12]) was 22. For the same compound, the Change in weight (Mus musculus [13]) was -1.2, the Mortality (Mus musculus [14]) was 0 and the Mortality (Mus musculus [15]) was 0. For the same compound, the Median survival time (Mus musculus [16]) was 11, the Mortality (Mus musculus [17]) was 1 and the Mortality (Mus musculus [18]) was 0. For the same compound, the Mortality (Mus musculus [19]) was 0, the Median survival time (Mus musculus [20]) was 13 and the Mortality (Mus musculus [21]) was 0. It also gave a Median survival time (Mus musculus [22]) of 43.5, a Mortality (Mus musculus [23]) of 0 and a Median survival time (Mus musculus [24]) of 30. It also gave a Median survival time (Mus musculus [25]) of 10.7, a Change in weight (Mus musculus [26]) of -4.1 and a Ratio [27] of 281. The Change in weight (Mus musculus [28]) was -2.6, the Median survival time (Mus musculus [29]) was 10.7 and the Median survival time (Mus musculus [30]) was 25.7. The Mortality (Mus musculus [31]) was 0, the Median survival time (Mus musculus [32]) was 27 and the Change in weight (Mus musculus [33]) was -3.1. For the same compound, the Median survival time (Mus musculus [34]) was 11.2, the Median survival time (Mus musculus [35]) was 12 and the Ratio [36] was 3. For the same compound, the Mortality (Mus musculus [37]) was 0, the Median survival time (Mus musculus [38]) was 11.2 and the Mortality (Mus musculus [39]) was 0. It also gave a Ratio [40] of 0.
